Test results from PMC3844559 (Journal of medicinal chemistry, 2013).
Values belong to the compound of their own block, whether it stands above or below them. No end group written: not given here. *: point of attachment. X1 = S‑(2,3-bis(palmitoyloxy)-(2R)-propyl)‑R‑cysteinyl, CCCCCCCCCCCCCCCC(=O)OC[C@H](CSC[C@H](N)C(=O)*)OC(=O)CCCCCCCCCCCCCCC

Key:
[1] = test system: ex vivo human blood models; settings: cited from earlier work
[2] = test system: murine models of immunization; settings: cited from earlier work
rabbit models = settings: cited from earlier work
aqueous solubility = assay type: physicochemical; settings: water
[3] = stability of aqueous stocks / accelerated stability testing; assay type: physicochemical; settings: for stability of aqueous stocks: aqueous stocks on storage
human TLR2 = human TLR2 (Homo sapiens, UniProt O60603); assay: human TLR2-specific NF-κB reporter gene assay; assay type: cell-based; settings: for EC50: hTLR2-Agonistic Activity (EC50 in nM), human TLR2-specific reporter gene assay; for hTLR2-specific agonistic activity: reporter gene assays
human TLR2, sequence (O60603 21-784): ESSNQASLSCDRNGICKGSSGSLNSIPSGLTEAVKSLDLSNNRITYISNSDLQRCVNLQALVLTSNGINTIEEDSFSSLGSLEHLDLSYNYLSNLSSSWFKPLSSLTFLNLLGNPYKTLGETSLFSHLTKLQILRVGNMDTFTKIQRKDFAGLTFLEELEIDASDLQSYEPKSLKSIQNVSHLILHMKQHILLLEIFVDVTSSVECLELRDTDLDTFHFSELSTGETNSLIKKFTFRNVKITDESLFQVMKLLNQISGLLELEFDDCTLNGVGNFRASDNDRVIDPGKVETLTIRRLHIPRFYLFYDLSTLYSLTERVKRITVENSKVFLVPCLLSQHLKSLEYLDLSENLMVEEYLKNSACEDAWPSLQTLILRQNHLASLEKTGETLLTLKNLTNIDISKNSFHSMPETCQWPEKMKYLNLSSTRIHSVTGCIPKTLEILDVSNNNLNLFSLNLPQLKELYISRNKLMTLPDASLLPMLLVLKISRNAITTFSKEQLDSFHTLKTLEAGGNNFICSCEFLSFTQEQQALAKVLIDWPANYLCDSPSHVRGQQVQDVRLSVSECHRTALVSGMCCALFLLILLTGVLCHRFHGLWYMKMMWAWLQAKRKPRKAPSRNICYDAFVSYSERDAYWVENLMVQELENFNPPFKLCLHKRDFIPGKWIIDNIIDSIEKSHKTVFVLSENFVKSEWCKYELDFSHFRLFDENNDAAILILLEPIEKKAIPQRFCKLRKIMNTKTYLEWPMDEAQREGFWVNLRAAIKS

[4] = test system: human PBMCs or human whole blood; assay: proinflammatory cytokine induction, 5-plex cytometric bead assays; assay type: cell-based; settings: 5-plex cytometric bead assays (data not shown)
[5] = test system: granulocytes and monocytes in human whole blood; assay: CD11b upregulation by flow cytometry in whole human blood; assay type: cell-based; settings: 1 h
In short: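 Heparin-anticoagulated whole blood from healthy volunteers was added to serial dilutions of test compound, with reference compounds and fRPMI negative controls, then held 1 h at 37 °C. Cells were stained with CD11b-PE/CD14-APC for 30 min at 4 °C in the dark, then lysed/fixed and washed twice in saline. 100,000 gated events were acquired. Granulocytes were gated by forward/side scatter, monocytes by CD14.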

rabbits = assay: safety evaluation in rabbits; assay type: in vivo, rabbit
In short: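 Rabbits (n=3 per group) received test compound 100 μg/dose, LPS 1 μg/dose (positive control) or saline vehicle. Doses were in sterile saline without excipients, 0.5 mL, as an i.v. bolus into the marginal ear vein. Blood was drawn from the contralateral ear at 0, 2 and 6 h for total/differential leukocytes, band forms, hemoglobin and MCH. Core temperature was logged by rectal thermistor probe.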

human PBMCs = assay: 41-plex chemokine/cytokine immunoassay in hPBMC; assay type: cell-based; settings: 12 h, 41-plex immunoassay
In short: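 Fresh human PBMCs were isolated on Ficoll-Hypaque gradients from venipuncture blood. Cells were plated at 10⁵ per well, stimulated 12 h with graded concentrations of test compound, with LPS as reference. Supernatants were collected by centrifugation and assayed in duplicate for 41 cytokines/chemokines by magnetic bead multiplex; intra-assay CV was 4–8%. Data are means of duplicates from a representative experiment.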

patients = settings: cited from earlier work
[6] = single i.v. bolus, 38 100 μg, LPS 1 μg

Compound: CCCCCCCCCCCCCCCC(=O)OCC(CSC[C@H](N)C(=O)N[C@@H](CO)C(=O)O)OC(=O)CCCCCCCCCCCCCCC (mixture of isomers) [Compound 2, S-[2,3-bis(palmitoyloxy)-(2RS)-propyl]-R-cysteinyl-S-serine]
levels of proinflammatory mediators such as TNF-α, IL-1β and IL-18 ([1]; earlier findings): virtually undetectable levels | pro-inflammatory activity (TNF-α, IL-1β, IL-6, IL-8 production) ([1]; ex vivo human blood models): devoid of any detectable pro-inflammatory activity | adjuvanticity [2]: potently adjuvantic | local reactogenicity and pyrogenicity (rabbit models): devoid of

Compound: CCCCCCCCCCCCCCCC(=O)OCCSC[C@H](NC(C)=O)C(=O)N[C@@H](CCCCN)C(=O)OC [Compound 10, 2-(((R)-2-Acetamido-3-(((S)-6-amino-1-methoxy-1-oxohexan-2-yl)amino)-3-oxopropyl)thio)ethyl palmitate]
aqueous solubility (aqueous solubility): highly water soluble | stability of aqueous stocks [3]: significant loss of activity of aqueous stocks in less than a week | EC50 (human TLR2): 1.5 nM

Compound: CCCCCCCCCCCCCc1cn(CCSC[C@H](NC(C)=O)C(=O)N[C@@H](CO)C(=O)OC)nn1 [Compound 24, (S)-Methyl 2-((R)-2-acetamido-3-((2-(4-tridecyl-1H-1,2,3-triazol-1-yl)ethyl)thio)propanamido)-3-hydroxypropanoate]
EC50 (human TLR2): 290 nM

Compound: CCCCCCCCCCCCCCCCOC(=O)NCCSC[C@H](NC(C)=O)C(=O)N[C@@H](CO)C(=O)OC [Compound 34, (2S,5R)-Methyl 5-acetamido-2-(hydroxymethyl)-4,11-dioxo-12-oxa-7-thia-3,10-diazaoctacosan-1-oate]
EC50 (human TLR2): 0.065 nM

Compound: CCCCCCCCCCCCCCCCOC(=O)NCCSC[C@H](NC(C)=O)C(=O)N[C@@H](CO)C(=O)NCCCN(C)C [Compound 38, Hexadecyl ((8S,11R)-11-acetamido-8-(hydroxymethyl)-2-methyl-7,10-dioxo-13-thia-2,6,9-triazapentadecan-15-yl)carbamate]
proinflammatory cytokine signatures [4]: could not detect any significant proinflammatory cytokine signatures | CD11b upregulation in monocytes ([5]; CD14+ gated): strong monocytic CD11b upregulation | CD11b upregulation in neutrophils (granulocytes) ([5]; relative to 2): upregulated CD11b very potently | solubility (aqueous solubility): > 10000 µg/mL | chemical stability under accelerated stability testing conditions ([3]; accelerated stability testing): retained excellent chemical stability | pyrogenicity (febrile response, core temperature) (rabbits; [6]): did not induce any such effects | total leukocyte and lymphocyte counts in peripheral blood (rabbits; [6]): did not induce any such effects | observable adverse effects, dose-escalation study (rabbits; up to 100 μg/animal, intramuscular or intravenous bolus): did not result in any observable adverse effects | chemokine induction (MCP-1, MCP-3, MDC, IL-8) (human PBMCs): prominent biphasic induction | EC50 (human TLR2): 0.25 nM

Compound: S-[2,3-bis(palmitoyloxy)-(2R)-propyl]-R-cysteinyl-GNNDESNISFKEK (X1-GNNDESNISFKEK) [Compound 1]
well tolerated dose, intra-tumoral injection (patients; ten patients with pancreas carcinomas, 20–30 μg injected during surgery): up to 20 μg | systemic side effects, intra-tumoral injection (patients; ten patients with pancreas carcinomas, 20–30 μg): no systemic side effects were noted | systemic side effects, application on punch biopsy skin lesions (patients; twelve patients, 0.125–1.0 μg): other than transient and self-limited erythema, no systemic side effects were noted

Further lines, with some results ahead:

aqueous solubility (aqueous solubility): highly water soluble | stability of aqueous stocks [3]: found to be unstable | EC50 (human TLR2): 1.5 nM
Compound: CCCCCCCCCCCCCCCC(=O)OCCSC[C@H](NC(C)=O)C(=O)N[C@@H](COC(=O)[C@@H](N)CCCCN)C(=O)OC [Compound 12, 2-(((R)-2-Acetamido-3-(((S)-3-(((S)-2,6-diaminohexanoyl)oxy)-1-methoxy-1-oxopropan-2-yl)amino)-3-oxopropyl)thio)ethyl palmitate]
hTLR2-specific agonistic activity (human TLR2): retained hTLR2-specific agonistic activity

aqueous solubility (aqueous solubility): highly water soluble | EC50 (human TLR2): 5.84 nM
Compound: CCCCCCCCCCCCCCCC(=O)OCCSC[C@H](NC(C)=O)C(=O)N[C@@H](COS(=O)(=O)O)C(=O)OC [Compound 13, 2-(((R)-2-Acetamido-3-(((S)-1-methoxy-1-oxo-3-(sulfooxy)propan-2-yl)amino)-3-oxopropyl)thio)ethyl palmitate]
hTLR2-specific agonistic activity (human TLR2): retained hTLR2-specific agonistic activity

aqueous solubility (aqueous solubility): highly water soluble | EC50 (human TLR2): 0.65 nM
Compound: CCCCCCCCCCCCCCCC(=O)OCCSC[C@H](NC(C)=O)C(=O)N[C@@H](COC(=O)CCC(=O)O)C(=O)OC [Compound 14, (7S,10R)-10-Acetamido-7-(methoxycarbonyl)-4,9,16-trioxo-5,15-dioxa-12-thia-8-azahentriacontan-1-oic acid]
hTLR2-specific agonistic activity (human TLR2): retained hTLR2-specific agonistic activity

EC50 (human TLR2): 0.75 nM
Compound: CCCCCCCCCCCCCCCC(=O)OCCSC[C@H](NC(C)=O)C(=O)N[C@@H](COC(=O)c1cccnc1)C(=O)OC [Compound 15, (S)-2-((R)-2-Acetamido-3-((2-(palmitoyloxy)ethyl)thio)propanamido)-3-methoxy-3-oxopropyl nicotinate]
hTLR2-specific agonistic activity (human TLR2): retained hTLR2-specific agonistic activity

EC50 (human TLR2): 12.8 nM
Compound: CCCCCCCCCCCCCCCC(=O)NCCSC[C@H](NC(C)=O)C(=O)N[C@@H](CO)C(=O)OC [Compound 22, (S)-Methyl 2-((R)-2-acetamido-3-((2-palmitamidoethyl)thio)propanamido)-3-hydroxypropanoate]

EC50 (human TLR2): 1020 nM
Compound: CCCCCCCCCCCCCCCCn1cc(CCSC[C@H](NC(C)=O)C(=O)N[C@@H](CO)C(=O)OC)nn1 [Compound 27, (S)-Methyl 2-((R)-2-acetamido-3-((2-(1-hexadecyl-1H-1,2,3-triazol-4-yl)ethyl)thio)propanamido)-3-hydroxypropanoate]
